Source: ChEMBL document CHEMBL1124622, “Synthesis and antiviral activity of 3'-C-cyano-3'-deoxynucleosides” (J Med Chem, 1989)
Converted amounts (≈) assume the structure as drawn.

Legend:
Homo sapiens = species on record: Homo sapiens; test: Cytotoxic dose against uninfected human MT-4 cell; type: functional; conditions: MT4, read-out: CD50 (the source's name)
How it was run: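 Cytotoxicity counterpart of the HIV assay: uninfected human MT-4 lymphocytes exposed to the compounds. CD50 is the dose that reduces viability of these uninfected cells by 50%.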

Coxsackievirus = test: (§1) Minimum inhibitory concentration against Coxsackie virus B4 in Vero cell cultures; type: functional
How it was run: (§2)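 Confluent HeLa, Vero or primary rabbit kidney cell cultures in microtiter trays are inoculated with 100 CCID50 of virus. After 1 h adsorption, residual virus is removed and cells are incubated with varying compound concentrations. Cytopathogenicity is recorded once it is complete in untreated virus-infected controls. MIC is the concentration inhibiting virus-induced cytopathogenicity.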

[1] = tested on: Vesicular stomatitis virus; test: (§3) Minimum inhibitory concentration against Vesicular stomatitis virus in primary rabbit kidney cell cultures; type: functional; how it was run: as §2
[2] = tested on: Vesicular stomatitis virus; test: (§4) Minimum inhibitory concentration against Vesicular stomatitis virus in HeLa cell cultures; type: functional; how it was run: as §2
[3] = (§5) Minimum cytotoxic concentration in Vero cell cultures; type: cell-based; conditions: chlorocebus sabaeus, Vero cells
Human respirovirus 3 = test: (§6) Minimum inhibitory concentration against parainfluenza 3 virus in Vero cell cultures; type: functional; how it was run: as §2
Coxsackievirus B4 [4] = test: (§7) Minimum inhibitory concentration against Coxsackie virus B4 in HeLa cell cultures; type: functional; conditions: Enterovirus B; how it was run: as §2
Reovirus sp. = test: (§8) Minimum inhibitory concentration against reovirus in Vero cell cultures; type: functional; how it was run: as §2
Sindbis virus = test: Minimum inhibitory concentration against Sindbis virus in Vero cell cultures; type: functional; how it was run: as §2
Enterovirus C = test: (§9) Minimum inhibitory concentration against polio virus 1 in HeLa cell cultures; type: functional; how it was run: as §2
[5] = tested on: Human immunodeficiency virus 1; test: Effective dose against HIV-1 induced cytopathogenicity in human MT-4 cell.; type: functional; conditions: Human immunodeficiency virus 1, MT4; read-out: ED50 (the source's name)
How it was run: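 HIV (HTLV-III_B) is taken from the culture supernatant of a persistently infected HUT-78 line. Human MT-4 lymphocytes are infected and the assay scores inhibition of virus-induced cytopathogenicity. ED50 is the dose giving 50% protection of MT-4 cells against the viral cytopathic effect.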

[6] = tested on: Moloney murine sarcoma virus; test: In vitro effective dose against Moloney murine sarcoma virus induced transformation of C3H embryo fibroblast cells.; type: functional; conditions: read-out: ED50 (the source's name)
How it was run: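 C3H mouse embryo cells are seeded at 20 000 cells/mL per well and grown 24 h. They are infected with 80 foci-forming units of Moloney MSV for 90 min, then given fresh medium with varying compound concentrations. Transformation is examined microscopically after 6-7 days. ED50 is the dose giving a 50% reduction in transformation.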

[7] = (§10) Minimum cytotoxic concentration in primary rabbit kidney cell cultures; type: cell-based, Oryctolagus cuniculus; conditions: primary rabbit kidney cells
[8] = (§11) Minimum cytotoxic concentration in HeLa cell cultures; type: cell-based; conditions: human, HeLa cells
Semliki Forest virus = test: Minimum inhibitory concentration against forest virus in Vero cell cultures; type: functional; how it was run: as §2
[9] = In vitro minimum cytotoxic concentration in C3H embryo fibroblast cells.; type: functional; conditions: Mus musculus
How it was run: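 Minimal cytotoxic concentration in C3H mouse embryo cells, run in the same 48-well setup as the MSV transformation assay: the concentration producing microscopically visible alteration of cell morphology.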

Vaccinia virus = test: (§12) Minimum inhibitory concentration against Vaccinia virus in primary rabbit kidney cell cultures; type: functional; conditions: Orthopoxvirus vaccinia; how it was run: as §2
Coxsackievirus B4 [10] = test: as §1; type: functional; conditions: Enterovirus B; how it was run: as §2
[11] = inimum cytotoxic concentration in Vero cell cultures; type: cell-based; conditions: chlorocebus sabaeus, Vero cells
HeLa [12] = test: as §4; type: functional; conditions: Homo sapiens; how it was run: as §2
HeLa [13] = test: as §7; type: functional; conditions: Homo sapiens; how it was run: as §2
[14] = tested on: Mammalian orthoreovirus 1; test: as §8; type: functional; how it was run: as §2
HeLa [15] = test: as §9; type: functional; conditions: Homo sapiens; how it was run: as §2
Oryctolagus cuniculus [16] = species on record: Oryctolagus cuniculus; test: as §10; type: functional
Vero [17] = test: as §5; type: functional; conditions: Chlorocebus sabaeus
HeLa [18] = test: as §11; type: functional; conditions: Homo sapiens
Vero [19] = test: as §6; type: functional, Human respirovirus 3; conditions: Chlorocebus sabaeus; how it was run: as §2
Oryctolagus cuniculus [20] = species on record: Oryctolagus cuniculus; test: as §12; type: functional; how it was run: as §2
Oryctolagus cuniculus [21] = species on record: Oryctolagus cuniculus; test: as §3; type: functional; how it was run: as §2
Oryctolagus cuniculus [22] = species on record: Oryctolagus cuniculus; test: Minimum inhibitory concentration against Herpes simplex virus 1(KOS) in primary rabbit kidney cell cultures; type: functional; how it was run: as §2
Oryctolagus cuniculus [23] = species on record: Oryctolagus cuniculus; test: Minimum cytotoxic concentration in primary rabbit kidney cell cultures
Oryctolagus cuniculus [24] = species on record: Oryctolagus cuniculus; test: Minimum inhibitory concentration against Herpes simplex virus 2 (G) in primary rabbit kidney cell cultures; type: functional; how it was run: as §2

Compound: N#C[C@H]1[C@@H](O)[C@H](n2cnc3c(N)ncnc32)O[C@@H]1CO
- CC50 (Homo sapiens): 3.8 µM
- MIC (Coxsackievirus): > 100 µg/mL
- MIC [1]: > 400 µg/mL
- MIC [2]: > 100 µg/mL
- MCC [3]: 100 µg/mL
- MIC (Human respirovirus 3): > 100 µg/mL
- MIC (Coxsackievirus B4 [4]): 200 µg/mL (≈ 724 µM)
- MIC (Reovirus sp.): > 40 µg/mL
- MIC (Sindbis virus): 10 µg/mL (≈ 36.2 µM)
- MIC (Enterovirus C): > 100 µg/mL
- EC50 [5]: > 1.6 µM
- EC50 [6]: 8.5 µg/mL (≈ 30.8 µM)
- MCC [7]: > 400 µg/mL
- MCC [8]: > 200 µg/mL
- MIC (Semliki Forest virus): 20 µg/mL (≈ 72.4 µM)
- MCC [9]: > 40 µg/mL

Compound: CC(C)(C)[Si](C)(C)OC[C@H]1O[C@@H](n2cnc3c(N)ncnc32)[C@H](O[Si](C)(C)C(C)(C)C)[C@H]1C#N
- CC50 (Homo sapiens): 25 µM
- MIC (Vaccinia virus): > 40 µg/mL
- MIC (Coxsackievirus B4 [10]): 20 µg/mL (≈ 39.6 µM)
- MIC [1]: > 40 µg/mL
- MCC [11]: > 40 µg/mL
- MIC (HeLa [12]): > 40 µg/mL
- MIC (Human respirovirus 3): > 10 µg/mL
- MIC (HeLa [13]): > 40 µg/mL
- MIC [14]: > 10 µg/mL
- MIC (Sindbis virus): 20 µg/mL (≈ 39.6 µM)
- MIC (HeLa [15]): > 40 µg/mL
- EC50 [5]: > 16 µM
- EC50 [6]: 16 µg/mL (≈ 31.7 µM)
- MCC [7]: > 100 µg/mL
- MCC [8]: > 100 µg/mL
- MIC (Semliki Forest virus): > 40 µg/mL
- MCC [9]: 80 µg/mL

Compound: Cc1cn([C@H]2C[C@@H](C#N)[C@@H](CO)O2)c(=O)[nH]c1=O
- CC50 (Homo sapiens): > 250 µM
- MIC (Vaccinia virus): > 400 µg/mL
- MIC (Coxsackievirus B4 [10]): > 400 µg/mL
- MIC [1]: > 400 µg/mL
- MIC (HeLa [12]): > 400 µg/mL
- MCC [3]: > 400 µg/mL
- MIC (Human respirovirus 3): > 200 µg/mL
- MIC (HeLa [13]): > 400 µg/mL
- MIC [14]: > 200 µg/mL
- MIC (Sindbis virus): > 400 µg/mL
- MIC (HeLa [15]): > 400 µg/mL
- EC50 [5]: > 250 µM
- EC50 [6]: > 250 µg/mL
- MCC [7]: > 400 µg/mL
- MCC [8]: > 400 µg/mL
- MIC (Semliki Forest virus): > 400 µg/mL
- MCC [9]: > 250 µg/mL

Compound: Cc1cn(C2C=C(C#N)C(CO)O2)c(=O)[nH]c1=O (stereo not given)
- CC50 (Homo sapiens): 24 µM
- MIC (Vaccinia virus): > 100 µg/mL
- MIC (Coxsackievirus B4 [10]): > 100 µg/mL
- MIC [1]: > 100 µg/mL
- MIC (HeLa [12]): 150 µg/mL (≈ 602 µM)
- MCC [3]: > 100 µg/mL
- MIC (Human respirovirus 3): > 40 µg/mL
- MIC (HeLa [13]): > 200 µg/mL
- MIC [14]: > 40 µg/mL
- MIC (Sindbis virus): > 100 µg/mL
- MIC (HeLa [15]): > 200 µg/mL
- EC50 [5]: > 50 µM
- EC50 [6]: 191 µg/mL (≈ 766 µM)
- MCC [7]: 200 µg/mL
- MCC [8]: 400 µg/mL
- MIC (Semliki Forest virus): > 40 µg/mL
- MCC [9]: > 250 µg/mL

Compound: N#CC1C(CO)OC(n2ccc(N)nc2=O)C1O (stereo not given)
- CC50 (Homo sapiens): 22.7 µM
- MIC (Vaccinia virus): 40 µg/mL (≈ 159 µM)
- MIC (Coxsackievirus B4 [10]): > 100 µg/mL
- MIC [1]: > 100 µg/mL
- MIC (HeLa [12]): 70 µg/mL (≈ 278 µM)
- MCC [3]: 200 µg/mL
- MIC (Human respirovirus 3): > 100 µg/mL
- MIC (HeLa [13]): > 40 µg/mL
- MIC [14]: > 100 µg/mL
- MIC (Sindbis virus): > 100 µg/mL
- MIC (HeLa [15]): > 40 µg/mL
- EC50 [5]: > 10 µM
- EC50 [6]: 43 µg/mL (≈ 170 µM)
- MCC [7]: > 100 µg/mL
- MCC [8]: 100 µg/mL
- MIC (Semliki Forest virus): > 100 µg/mL
- MCC [9]: > 200 µg/mL

Compound: Nc1ncnc2c1ncn2C[C@H](O)CO [(S)-DHPA]
- MIC (Vaccinia virus): 20 µg/mL (≈ 95.6 µM)
- MIC (Coxsackievirus B4 [10]): 100 µg/mL (≈ 478 µM)
- MIC [1]: 20 µg/mL (≈ 95.6 µM)
- MIC (HeLa [12]): > 400 µg/mL
- MIC (HeLa [13]): 2 µg/mL (≈ 9.56 µM)
- MIC [14]: 7 µg/mL (≈ 33.5 µM)
- MCC (Oryctolagus cuniculus [16]): ≥ 400 µg/mL
- MCC (Vero [17]): 400 µg/mL
- MCC (HeLa [18]): > 400 µg/mL
- MIC (Sindbis virus): > 400 µg/mL
- MIC (HeLa [15]): > 400 µg/mL
- MIC (Vero [19]): 150 µg/mL (≈ 717 µM)
- MIC (Semliki Forest virus): > 400 µg/mL

Compound: NC(=O)c1ncn([C@@H]2O[C@H](CO)[C@@H](O)[C@H]2O)n1 [RIBAVIRIN]
- MIC (Oryctolagus cuniculus [20]): 10 µg/mL (≈ 40.9 µM)
- MIC (Coxsackievirus B4 [10]): 100 µg/mL (≈ 409 µM)
- MIC (Oryctolagus cuniculus [21]): 300 µg/mL (≈ 1230 µM)
- MIC (HeLa [12]): 20 µg/mL (≈ 81.9 µM)
- MCC [3]: > 400 µg/mL
- MIC (Oryctolagus cuniculus [22]): > 400 µg/mL
- MIC (Human respirovirus 3): 40 µg/mL (≈ 164 µM)
- MIC (HeLa [13]): 70 µg/mL (≈ 287 µM)
- MIC [14]: 70 µg/mL (≈ 287 µM)
- MIC (Sindbis virus): 70 µg/mL (≈ 287 µM)
- MIC (HeLa [15]): 70 µg/mL (≈ 287 µM)
- MCC (Oryctolagus cuniculus [23]): > 400 µg/mL
- MCC [8]: > 200 µg/mL
- MIC (Oryctolagus cuniculus [24]): > 400 µg/mL
- MIC (Semliki Forest virus): 300 µg/mL (≈ 1230 µM)

Compound: Nc1ncnc2c1ccn2[C@@H]1O[C@H](CO)[C@@H](O)[C@H]1O [TUBERCIDIN]
- MIC (Vaccinia virus): 0.1 µg/mL (≈ 0.376 µM)
- MIC (Coxsackievirus B4 [10]): > 0.1 µg/mL
- MIC [1]: 0.07 µg/mL (≈ 0.263 µM)
- MIC (HeLa [12]): 0.07 µg/mL (≈ 0.263 µM)
- MCC [3]: 0.4 µg/mL
- MIC (Human respirovirus 3): > 0.1 µg/mL
- MIC (HeLa [13]): 0.4 µg/mL (≈ 1.5 µM)
- MIC [14]: > 0.1 µg/mL
- MIC (Sindbis virus): 0.2 µg/mL (≈ 0.751 µM)
- MIC (HeLa [15]): 0.4 µg/mL (≈ 1.5 µM)
- MCC (Oryctolagus cuniculus [23]): > 0.4 µg/mL
- MCC [8]: > 0.4 µg/mL
- MIC (Semliki Forest virus): > 0.1 µg/mL
